Usually IC50 stands for the point on the concentration scale where inhibition reaches its midpoint.

Activity calls are given as the source filed them. The calls are words filed in the database; no cut-off is given here.

This note sets out measurements from ChEMBL document CHEMBL5338733, “Heterobifunctional Ligase Recruiters Enable pan-Degradation of Inhibitor of Apoptosis Proteins” (J Med Chem, 2023).

For experiment [1], the target named is Baculoviral IAP repeat-containing protein 2 (Homo sapiens) (UniProt Q13490). Nature of the experiment: Induction of cIAP1 degradation in human MM1.S cells at 100 nM incubated for 3 hrs by diaPASEF-based analysis. The format is cell-based. Put shortly: (§1)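 MM.1S cells exposed to DMSO or 0.1 μM compound for 3 h, then washed with PBS and snap-frozen. Lysed in 8 M urea/EPPS pH 8.5 buffer. 50 μg protein reduced, alkylated, precipitated, then digested with LysC and trypsin. Analysed by diaPASEF on timsTOF Pro2. Missing values imputed from a Gaussian distribution; log2 fold change versus DMSO with limma statistics.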
Baculoviral IAP repeat-containing protein 2 (Homo sapiens), sequence (Q13490 whole entry): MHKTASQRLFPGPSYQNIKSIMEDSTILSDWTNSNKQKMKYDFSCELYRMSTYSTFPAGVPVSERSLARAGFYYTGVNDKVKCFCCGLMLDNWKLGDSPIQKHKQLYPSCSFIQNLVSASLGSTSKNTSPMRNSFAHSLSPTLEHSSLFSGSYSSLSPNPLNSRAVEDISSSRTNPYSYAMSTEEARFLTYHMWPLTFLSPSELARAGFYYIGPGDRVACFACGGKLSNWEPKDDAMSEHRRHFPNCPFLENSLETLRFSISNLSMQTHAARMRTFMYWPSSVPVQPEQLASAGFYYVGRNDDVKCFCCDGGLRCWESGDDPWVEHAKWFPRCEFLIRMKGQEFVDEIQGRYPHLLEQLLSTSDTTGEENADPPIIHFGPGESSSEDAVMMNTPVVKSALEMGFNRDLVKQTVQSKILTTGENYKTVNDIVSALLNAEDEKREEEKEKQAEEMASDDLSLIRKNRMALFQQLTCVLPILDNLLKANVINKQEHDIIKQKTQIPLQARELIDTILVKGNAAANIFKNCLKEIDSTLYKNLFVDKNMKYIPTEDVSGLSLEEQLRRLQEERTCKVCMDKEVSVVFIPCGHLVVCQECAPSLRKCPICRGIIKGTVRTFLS

Experiment [2] deals with E3 ubiquitin-protein ligase XIAP (Homo sapiens) (UniProt P98170). Nature of the experiment: Induction of XIAP degradation in human MM1.S cells at 100 nM incubated for 3 hrs by diaPASEF-based analysis. The format is cell-based. In short, it runs like this: as §1
E3 ubiquitin-protein ligase XIAP (Homo sapiens), sequence (P98170 whole entry): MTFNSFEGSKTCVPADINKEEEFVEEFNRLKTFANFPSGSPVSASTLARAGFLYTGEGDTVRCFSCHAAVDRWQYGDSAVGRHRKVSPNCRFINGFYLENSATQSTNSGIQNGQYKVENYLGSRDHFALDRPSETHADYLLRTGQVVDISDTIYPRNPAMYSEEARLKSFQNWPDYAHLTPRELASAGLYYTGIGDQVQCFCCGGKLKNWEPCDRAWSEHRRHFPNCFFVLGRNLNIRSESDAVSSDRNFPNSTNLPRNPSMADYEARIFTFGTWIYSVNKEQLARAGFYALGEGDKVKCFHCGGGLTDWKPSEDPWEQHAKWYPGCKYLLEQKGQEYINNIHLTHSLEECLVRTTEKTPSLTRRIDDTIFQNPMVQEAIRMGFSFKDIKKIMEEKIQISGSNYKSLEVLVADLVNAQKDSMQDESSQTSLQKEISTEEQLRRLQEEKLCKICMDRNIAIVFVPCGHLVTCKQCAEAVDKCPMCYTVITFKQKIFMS
In experiment [3] the target is T1, von Hippel-Lindau disease tumor suppressor/Baculoviral IAP repeat-containing protein 2 (Homo sapiens) (UniProt Q13490+P40337). Nature of the experiment: PROTAC activity at VHL/IAP in human MM1.S cells assessed as induction of cIAP1 degradation incubated for 16 hrs by western blot analysis. The class given is cell-based. Put shortly: (§2)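 MM.1S cells treated 16 h at 0.1 or 1 μM (or concentration series); lysed, SDS-PAGE, PVDF immunoblot, ECL; densitometry normalized to loading control and DMSO; average of ≥3 independent experiments, DC50 from n = 4 repeats where derived.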
T1 sequence (P40337 whole entry, looked up): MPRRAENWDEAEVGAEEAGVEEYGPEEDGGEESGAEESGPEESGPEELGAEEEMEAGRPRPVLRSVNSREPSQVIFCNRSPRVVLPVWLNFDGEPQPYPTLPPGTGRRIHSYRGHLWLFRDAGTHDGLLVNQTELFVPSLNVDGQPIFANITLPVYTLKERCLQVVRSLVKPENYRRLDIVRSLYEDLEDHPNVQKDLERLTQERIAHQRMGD
T1 sequence (Q13490 whole entry, looked up): as the sequence (Q13490 whole entry) above
Background: A western blot detects proteins with antibodies after separation by electrophoresis.

Experiment [4] has as its target T2, von Hippel-Lindau disease tumor suppressor/Baculoviral IAP repeat-containing protein 3 (Homo sapiens) (UniProt Q13489+P40337). Nature of the experiment: PROTAC activity at VHL/IAP in human MM1.S cells assessed as induction of cIAP2 degradation incubated for 16 hrs by western blot analysis. The format is cell-based. In short, it runs like this:
as §2

Experiment [5] has as its target T3, von Hippel-Lindau disease tumor suppressor/E3 ubiquitin-protein ligase XIAP (Homo sapiens) (UniProt P98170+P40337). Nature of the experiment: PROTAC activity at VHL/IAP in human MM1.S cells assessed as induction of XIAP degradation incubated for 16 hrs by western blot analysis. The format is cell-based. Put shortly:
as §2

Experiment [6] concerns the target T4, von Hippel-Lindau disease tumor suppressor/IAP (Homo sapiens) (UniProt P98170+Q13489+Q13490+P40337). Nature of the experiment: PROTAC activity at VHL/IAP in human MM1.S cells assessed as induction of VHL30 degradation incubated for 16 hrs by western blot analysis. The class given is cell-based. The following applies: dose 0.0001-1 µM. Put shortly: as §2
The target of experiment [7] is T1, von Hippel-Lindau disease tumor suppressor/Baculoviral IAP repeat-containing protein 2 (Homo sapiens). Nature of the experiment: PROTAC activity at VHL/IAP in human MM1.S cells assessed as induction of cIAP1 degradation at 0.1 uM measured after 3 hrs by western blot analysis. The class given is cell-based. In short, it runs like this: (§3)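 Time course in MM.1S cells at 0.1 μM; protein levels at sampled time points by immunoblot (SDS-PAGE, PVDF, ECL) with densitometry.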

Experiment [8] has as its target T2, von Hippel-Lindau disease tumor suppressor/Baculoviral IAP repeat-containing protein 3 (Homo sapiens). Nature of the experiment: PROTAC activity at VHL/IAP in human MM1.S cells assessed as induction of cIAP2 degradation at 0.1 uM measured after 3 hrs by western blot analysis. The format is cell-based. Put shortly:
as §3

Experiment [9] deals with T3, von Hippel-Lindau disease tumor suppressor/E3 ubiquitin-protein ligase XIAP (Homo sapiens). Nature of the experiment: PROTAC activity at VHL/IAP in human MM1.S cells assessed as induction of XIAP degradation at 0.1 uM measured after 3 hrs by western blot analysis. The class given is cell-based. Put shortly: as §3
Experiment [10] concerns the target T4, von Hippel-Lindau disease tumor suppressor/IAP (Homo sapiens). Nature of the experiment: PROTAC activity at VHL/IAP in human MM1.S cells assessed as induction of VHL30 degradation at 0.1 uM measured after 6 hrs by western blot analysis. The class given is cell-based. In short, it runs like this:
as §3

Experiment [11] deals with T1, von Hippel-Lindau disease tumor suppressor/Baculoviral IAP repeat-containing protein 2 (Homo sapiens). Nature of the experiment: PROTAC activity at VHL/IAP in human MM1.S cells assessed as induction of cIAP1 degradation at 1 uM incubated for 16 hrs followed by drug wash-out for 72 hrs by western blot analysis. The class given is cell-based. In short, it runs like this:
(§4)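 MM.1S cells given a single exposure to 1 μM, then compound washed out and protein followed up to 72 h by immunoblot with densitometry.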

The target in experiment [12] is T2, von Hippel-Lindau disease tumor suppressor/Baculoviral IAP repeat-containing protein 3 (Homo sapiens). Nature of the experiment: PROTAC activity at VHL/IAP in human MM1.S cells assessed as induction of cIAP2 degradation at 1 uM incubated for 16 hrs followed by drug wash-out for 72 hrs by western blot analysis. The class given is cell-based. In short, it runs like this:
as §4

Experiment [13] concerns the target T3, von Hippel-Lindau disease tumor suppressor/E3 ubiquitin-protein ligase XIAP (Homo sapiens). Nature of the experiment: PROTAC activity at VHL/IAP in human MM1.S cells assessed as induction of XIAP degradation at 1 uM incubated for 16 hrs followed by drug wash-out for 72 hrs by western blot analysis. The format is cell-based. Put shortly: as §4
Experiment [14] deals with T4, von Hippel-Lindau disease tumor suppressor/IAP (Homo sapiens). Nature of the experiment: PROTAC activity at VHL/IAP in human MM1.S cells assessed as induction of VHL30 degradation at 1 uM incubated for 16 hrs followed by drug wash-out for 72 hrs by western blot analysis. The class given is cell-based. In short, it runs like this:
as §4

Experiment [15] shares this target. Nature of the experiment: PROTAC activity at VHL/IAP in human MM1.S cells assessed as induction of VHL19 degradation at 1 uM incubated for 16 hrs followed by drug wash-out for 72 hrs by western blot analysis. The format is cell-based. Put shortly:
as §4

The target of experiment [16] is T3, von Hippel-Lindau disease tumor suppressor/E3 ubiquitin-protein ligase XIAP (Homo sapiens). Nature of the experiment: PROTAC activity at VHL/IAP in human MM1.S cells assessed as induction of XIAP degradation at 1 uM incubated for 16 hrs followed by drug wash-out for 72 hrs and later treated with VHL inhibitor, VH298 by western blot analysis. The format is cell-based.

For experiment [17], the target named is T4, von Hippel-Lindau disease tumor suppressor/IAP (Homo sapiens). Nature of the experiment: PROTAC activity at VHL/IAP in cIPA1 knock-out human MM1.S cells assessed as induction of VHL30 degradation at 0.1 uM incubated for 16 hrs by western blot analysis. The class given is cell-based. Put shortly: (§5)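 Cas9-expressing MM.1S cells transduced with sgRNA against cIAP1, cIAP2 or XIAP (control sgRNA luciferase; ≥95% transduction by FACS at 48 h); treated 0.1 μM for 16 h; VHL30 measured by immunoblot (SDS-PAGE, PVDF, ECL) with densitometry.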

Experiment [18] has the same target. Nature of the experiment: PROTAC activity at VHL/IAP in cIPA2 knock-out human MM1.S cells assessed as induction of VHL30 degradation at 0.1 uM incubated for 16 hrs by western blot analysis. The class given is cell-based. Put shortly: as §5
For experiment [19] the target is unchanged. Nature of the experiment: PROTAC activity at VHL/IAP in XIAP knock-out human MM1.S cells assessed as induction of VHL30 degradation at 0.1 uM incubated for 16 hrs by western blot analysis. The format is cell-based. In short, it runs like this: as §5
The target in experiment [20] is T1, von Hippel-Lindau disease tumor suppressor/Baculoviral IAP repeat-containing protein 2 (Homo sapiens). Nature of the experiment: PROTAC activity at VHL/IAP in human MM1.S cells assessed as induction of cIAP1 degradation pretreated for 1 hr with proteasome inhibitor, MG132 followed by incubation with drug for 3 hrs by western blot analysis. The format is cell-based.

Experiment [21] deals with T2, von Hippel-Lindau disease tumor suppressor/Baculoviral IAP repeat-containing protein 3 (Homo sapiens). Nature of the experiment: PROTAC activity at VHL/IAP in human MM1.S cells assessed as induction of cIAP2 degradation pretreated for 1 hr with proteasome inhibitor, MG132 followed by incubation with drug for 3 hrs by western blot analysis. The class given is cell-based.

Experiment [22] deals with T3, von Hippel-Lindau disease tumor suppressor/E3 ubiquitin-protein ligase XIAP (Homo sapiens). Nature of the experiment: PROTAC activity at VHL/IAP in human MM1.S cells assessed as induction of XIAP degradation pretreated for 1 hr with proteasome inhibitor, MG132 followed by incubation with drug for 3 hrs by western blot analysis. The class given is cell-based.
Experiment [23] deals with T1, von Hippel-Lindau disease tumor suppressor/Baculoviral IAP repeat-containing protein 2 (Homo sapiens). Nature of the experiment: PROTAC activity at VHL/IAP in human MM1.S cells assessed as induction of cIAP1 degradation pretreated for 1 hr with ubiquitin-activating inhibitor, MLN7243 followed by incubation with drug for 3 hrs by western blot analysis. The format is cell-based.

For experiment [24], the target named is T2, von Hippel-Lindau disease tumor suppressor/Baculoviral IAP repeat-containing protein 3 (Homo sapiens). Nature of the experiment: PROTAC activity at VHL/IAP in human MM1.S cells assessed as induction of cIAP2 degradation pretreated for 1 hr with ubiquitin-activating inhibitor, MLN7243 followed by incubation with drug for 3 hrs by western blot analysis. The format is cell-based.

Experiment [25] has as its target T3, von Hippel-Lindau disease tumor suppressor/E3 ubiquitin-protein ligase XIAP (Homo sapiens). Nature of the experiment: PROTAC activity at VHL/IAP in human MM1.S cells assessed as induction of XIAP degradation pretreated for 1 hr with ubiquitin-activating inhibitor, MLN7243 followed by incubation with drug for 3 hrs by western blot analysis. The format is cell-based.

In experiment [26] the target is T1, von Hippel-Lindau disease tumor suppressor/Baculoviral IAP repeat-containing protein 2 (Homo sapiens). Nature of the experiment: PROTAC activity at VHL/IAP in human MM1.S cells assessed as induction of cIAP1 degradation at 100 nM incubated for 3 hrs by diaPASEF-based analysis. The format is cell-based. Put shortly: (§6)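 MM.1S cells treated with DMSO or 0.1 μM for 3 h (four biological replicates); urea lysis, reduction/alkylation, LysC then trypsin digestion, diaPASEF on timsTOF Pro2; label-free quantification, missing values imputed from Gaussian distribution, log2 fold change vs DMSO with limma statistics.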

Experiment [27] has as its target T3, von Hippel-Lindau disease tumor suppressor/E3 ubiquitin-protein ligase XIAP (Homo sapiens). Nature of the experiment: PROTAC activity at VHL/IAP in human MM1.S cells assessed as induction of XIAP degradation at 100 nM incubated for 3 hrs by diaPASEF-based analysis. The class given is cell-based. In short, it runs like this: as §6
The next experiment has as its system NCI-H929. Nature of the experiment: Cytotoxicity against human NCI-H929 cells assessed as reduction in cell viability measured after 96 hrs in presence of TNF-alpha by CellTiter-Glo luminescent assay. The format is functional, cell-based. The following applies: NCI-H929, 96 h. In short, it runs like this:
(§7)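 Cells seeded with compound at indicated concentrations ± TNF-α 1 ng/mL, incubated 96 h at 37 °C; viability by CellTiter-Glo luminescence, normalized to DMSO control; mean ± SD of biological triplicates. NCI-H929 cultured in RPMI-1640/10% FBS with 2-mercaptoethanol and sodium pyruvate; other lines in RPMI-1640/10% FBS, 37 °C, 5% CO2.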
A general note: In ATP-based viability assays light output follows the ATP content of the culture.

The subject of another experiment is SU-DHL-6. Nature of the experiment: Cytotoxicity against human SU-DHL-6 cells assessed as reduction in cell viability measured after 96 hrs in presence of TNF-alpha by CellTiter-Glo luminescent assay. The class given is functional, cell-based. The settings on record: SU-DHL-6, 96 h. In short, it runs like this:
as §7

T2 sequence (P40337 whole entry, looked up): as the sequence (P40337 whole entry, looked up) above
T2 sequence (Q13489 whole entry, looked up): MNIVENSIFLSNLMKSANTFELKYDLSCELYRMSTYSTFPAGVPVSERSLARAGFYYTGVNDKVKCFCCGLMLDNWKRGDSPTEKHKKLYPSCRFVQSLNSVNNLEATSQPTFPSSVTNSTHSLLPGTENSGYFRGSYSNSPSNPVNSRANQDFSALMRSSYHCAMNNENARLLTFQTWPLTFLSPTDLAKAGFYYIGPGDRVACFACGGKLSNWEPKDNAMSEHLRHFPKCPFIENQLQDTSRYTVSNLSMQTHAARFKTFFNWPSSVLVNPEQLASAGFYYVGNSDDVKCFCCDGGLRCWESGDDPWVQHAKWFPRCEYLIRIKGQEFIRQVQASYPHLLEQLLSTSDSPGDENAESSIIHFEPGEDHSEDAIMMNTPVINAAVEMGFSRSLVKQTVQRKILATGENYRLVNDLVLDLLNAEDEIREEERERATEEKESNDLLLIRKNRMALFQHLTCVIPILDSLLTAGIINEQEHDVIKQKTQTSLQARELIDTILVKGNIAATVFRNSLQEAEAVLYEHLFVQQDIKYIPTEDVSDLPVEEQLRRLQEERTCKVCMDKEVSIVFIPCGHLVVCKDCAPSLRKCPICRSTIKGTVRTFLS
T3 sequence (P40337 whole entry, looked up): as the sequence (P40337 whole entry, looked up) above
T3 sequence (P98170 whole entry, looked up): as the sequence (P98170 whole entry) above
T4 sequence (P40337 whole entry, looked up): as the sequence (P40337 whole entry, looked up) above
T4 sequence (P98170 whole entry, looked up): as the sequence (P98170 whole entry) above
T4 sequence (Q13489 whole entry, looked up): as the sequence (Q13489 whole entry, looked up) above
T4 sequence (Q13490 whole entry, looked up): as the sequence (Q13490 whole entry) above

With `CN[C@@H](C)C(=O)N[C@@H](C(=O)N1CCC[C@H]1C(=O)N[C@@H]1c2ccccc2C[C@@H]1OCC#CC#CCO[C@H]1Cc2ccccc2[C@H]1NC(=O)[C@@H]1CCCN1C(=O)[C@H](NC(=O)[C@H](C)NC)C1CCCCC1)C1CCCCC1`, the result in experiment [1] was Active. The result in experiment [2] was inactive.
As for `CN[C@@H](C)C(=O)N[C@H](C(=O)N1C[C@@H](Oc2cccc(OCCCCC(=O)N[C@H](C(=O)N3C[C@H](O)C[C@H]3C(=O)N[C@@H](C)c3ccc(-c4scnc4C)cc3)C(C)(C)C)c2)C[C@H]1C(=O)N[C@@H]1CCCc2ccccc21)C1CCCCC1`, the Activity entry in [3] was “Dose-Dependent Effect”; in [4], “Dose-Dependent Effect”; in [5], “Dose-Dependent Effect”; in experiment [6] it was “Dose-Dependent Effect”; in experiment [7], 100%; in experiment [8] it was 100%. Moreover, the Activity in experiment [9] was found to be 100%. Further, the result in experiment [10], in experiment [11], in experiment [12], in experiment [13], in experiment [17] and in experiment [18] was Active. Also, the outcome in experiment [19], in experiment [26] and in experiment [27] was Active. The outcome in [14], in [15], in experiment [16], in [20], in experiment [21] and in experiment [22] was inactive. The result in [23], in [24] and in experiment [25] was inactive. Also, the IC50 is 8 nM in the experiment with NCI-H929 and 1.6 nM in the experiment on SU-DHL-6.
